Assay results taken from ChEMBL document CHEMBL4706633, “Design, Synthesis, and Biological Evaluation of a Series of Oxazolone Carboxamides as a Novel Class of Acid Ceramidase Inhibitors” (J Med Chem, 2020).
The source made the active and inactive calls. No cut-off for these calls is given here.

Experiments:
[1] = tested on: SH-SY5Y; test: Effect on SM (d18:1/16:0) levels in human SH-SY5Y cells at 10 uM incubated for 1 to 6 hrs by LC-MS analysis; type: functional, cell-based; details: time 1-6 hrs
Summary of the method: (§1)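 SH-SY5Y neuroblastoma cultures were treated at 10 μM for 1, 3 or 6 h. Intracellular sphingolipids (Cer, So, SM, HexCer) were then identified and quantified by LC/MS.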

[2] = target: T1, Acid ceramidase (Homo sapiens) (UniProt Q13510); test: Inhibition of acid ceramidase in human SH-SY5Y cells assessed as intracellular accumulation of Cer (d18:0/16:0) at 10 uM incubated for 1 to 6 hrs by LC-MS analysis; type: cell-based; details: time 1-6 hrs; summary of the method: as §1
T1 sequence (whole entry): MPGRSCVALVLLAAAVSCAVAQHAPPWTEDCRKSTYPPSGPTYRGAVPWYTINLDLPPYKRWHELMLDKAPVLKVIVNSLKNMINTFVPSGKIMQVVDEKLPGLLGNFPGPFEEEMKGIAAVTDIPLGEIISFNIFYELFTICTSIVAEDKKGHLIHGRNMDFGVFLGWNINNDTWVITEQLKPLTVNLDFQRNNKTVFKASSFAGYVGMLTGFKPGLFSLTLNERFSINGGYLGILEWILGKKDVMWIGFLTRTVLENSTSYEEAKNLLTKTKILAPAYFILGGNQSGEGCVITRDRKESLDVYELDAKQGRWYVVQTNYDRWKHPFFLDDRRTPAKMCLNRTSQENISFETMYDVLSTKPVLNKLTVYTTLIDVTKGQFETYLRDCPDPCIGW

[3] = target: T1, Acid ceramidase (Homo sapiens); test: Inhibition of acid ceramidase in human SH-SY5Y cells assessed as intracellular accumulation of Cer (d18:1/16:0) at 1 to 10 uM incubated for 3 hrs by LC-MS analysis; type: cell-based; details: dose 1-10 µM
Summary of the method: (§2)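 SH-SY5Y human neuroblastoma cells were exposed for 3 h at 1, 2.5, 5 or 10 μM. Cellular sphingolipids (Cer species, So, SM, HexCer) were quantified by LC/MS. Data are means ± SEM of at least six determinations, with experiments repeated twice. Significance was taken at p < 0.05.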

[4] = Half life in mouse plasma at 2 uM by LC/MS-MS analysis; type: ADME, cell-free
Summary of the method: (§3)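 Kinetic aqueous solubility was measured in PBS, pH 7.4. Metabolic stability was measured as t1/2 in mouse plasma and mouse liver microsomes, with microsomal data also given as % compound remaining at 1 h. Values are means of at least two independent experiments, each in two technical replicates.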

[5] = target: T1, Acid ceramidase (Homo sapiens); test: Inhibition of acid ceramidase in human SH-SY5Y cells assessed as reduction in sphingolipid levels at 10 uM incubated for 1 to 6 hrs by LC-MS analysis; type: cell-based; details: time 1-6 hrs, TDE = time-dependent effect; summary of the method: as §1
[6] = AUC in C57BL/6 mouse at 3 mg/kg, iv measured up to 4 hrs by LC/MS-MS analysis; type: ADME, organism-based; set-up: route intravenous, dose 3 mg/kg, time <=4; details: in vivo
[7] = target: T1, Acid ceramidase (Homo sapiens); test: Inhibition of acid ceramidase in human SH-SY5Y cells assessed as reduction in sphingosine level at 1 to 10 uM incubated for 3 hrs by LC-MS analysis; type: cell-based; details: dose 1-10 µM; summary of the method: as §2
[8] = AUC in C57BL/6 mouse at 10 mg/kg, po measured up to 4 hrs by LC/MS-MS analysis; type: ADME, organism-based; set-up: route oral, dose 10 mg/kg, time <=4; details: in vivo
Summary of the method: (§4)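 C57BL/6 mice were dosed intravenously at 3 mg/kg or orally at 10 mg/kg. Plasma PK parameters were derived per route: clearance, Vdss and t1/2 after i.v. dosing, and tmax, Cmax, t1/2 and AUC after oral dosing. Oral bioavailability F was estimated from the oral and i.v. exposures.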

[9] = Kinetic solubility in pH 7.4 PBS buffer at 250 uM incubated for 1 hr by UPLC/MS analysis; type: physicochemical; details: read-out: Kinetic_solubility; summary of the method: as §3
[10] = target: T2, N-acylethanolamine-hydrolyzing acid amidase (Homo sapiens) (UniProt Q02083); test: Inhibition of human NAAA up to 125 uM; details: dose microM <=125
T2 sequence (whole entry): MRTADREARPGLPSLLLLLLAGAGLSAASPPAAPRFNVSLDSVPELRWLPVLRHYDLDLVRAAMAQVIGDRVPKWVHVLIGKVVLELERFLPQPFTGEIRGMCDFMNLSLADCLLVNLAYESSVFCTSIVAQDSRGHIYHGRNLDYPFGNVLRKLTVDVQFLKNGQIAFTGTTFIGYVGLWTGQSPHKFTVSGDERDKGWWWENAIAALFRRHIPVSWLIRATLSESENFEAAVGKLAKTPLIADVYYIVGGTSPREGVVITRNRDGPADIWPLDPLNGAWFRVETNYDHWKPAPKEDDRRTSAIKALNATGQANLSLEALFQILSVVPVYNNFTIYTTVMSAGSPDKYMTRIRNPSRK

[11] = target: T3, Acid ceramidase (Homo sapiens, UniProt Q13510); test: Inhibition of human acid ceramidase using Rbm14-12 fluorogenic substrate incubated for 1 hr by fluorescence assay; details: read-out: IC50
T3 sequence (Q13510 whole entry): T1 sequence (whole entry)

[12] = Stability in mouse liver microsomes at 4.6 uM in presence of NADPH after 60 mins by LC/MS-MS analysis; type: ADME, Microsome; details: read-out: Stabilty; summary of the method: as §3
[13] = Elimination half life in C57BL/6 mouse at 3 mg/kg, iv measured up to 4 hrs by LC/MS-MS analysis; type: ADME, organism-based; details: in vivo; summary of the method: as §4
[14] = Cmax in C57BL/6 mouse at 10 mg/kg, po measured up to 4 hrs by LC/MS-MS analysis; type: ADME, organism-based; set-up: route oral, dose 10 mg/kg, time <=4; details: in vivo; summary of the method: as §4
[15] = target: T1, Acid ceramidase (Homo sapiens); test: Inhibition of acid ceramidase in human SH-SY5Y cells assessed as intracellular accumulation of Cer (d18:1/16:0) at 10 uM incubated for 1 to 6 hrs by LC-MS analysis; type: cell-based; details: time 1-6 hrs; summary of the method: as §1
[16] = target: T1, Acid ceramidase (Homo sapiens); test: Inhibition of acid ceramidase in human SH-SY5Y cells assessed as intracellular accumulation of Cer (d18:0/16:0) at 1 to 10 uM incubated for 3 hrs by LC-MS analysis; type: cell-based; details: dose 1-10 µM; summary of the method: as §2
[17] = target: T1, Acid ceramidase (Homo sapiens); test: Inhibition of acid ceramidase in human SH-SY5Y cells assessed as reduction in sphingolipid levels at 1 to 10 uM incubated for 3 hrs by LC-MS analysis; type: cell-based; details: dose 1-10 µM; summary of the method: as §2
[18] = tested on: SH-SY5Y; test: Effect on SM (d18:1/16:0) levels in human SH-SY5Y cells at 1 to 10 uM incubated for 3 hrs by LC-MS analysis; type: functional, cell-based; details: dose 1-10 µM; summary of the method: as §2
[19] = target: T1, Acid ceramidase (Homo sapiens); test: Inhibition of acid ceramidase in human SH-SY5Y cells assessed as reduction in sphingosine level at 10 uM incubated for 1 to 6 hrs by LC-MS analysis; type: cell-based; details: time 1-6 hrs; summary of the method: as §1
[20] = Oral bioavailability in C57BL/6 mouse at 10 mg/kg measured up to 4 hrs by LC/MS-MS analysis; type: ADME, organism-based; details: in vivo; summary of the method: as §4
[21] = Tmax in C57BL/6 mouse at 10 mg/kg, po measured up to 4 hrs by LC/MS-MS analysis; type: ADME, organism-based; details: in vivo; summary of the method: as §4
[22] = tested on: SH-SY5Y; test: Effect on HexCer (d18:1/16:0) levels in human SH-SY5Y cells at 10 uM incubated for 1 to 6 hrs by LC-MS analysis; type: functional, cell-based; details: time 1-6 hrs; summary of the method: as §1
[23] = Half life in mouse liver microsomes at 4.6 uM in presence of NADPH by LC/MS-MS analysis; type: ADME, Microsome; summary of the method: as §3
[24] = target: T1, Acid ceramidase (Homo sapiens); test: Irreversible covalent inhibition of human acid ceramidase using N-lauroyl ceramide incubated for 1 hr by LC/MS analysis
[25] = Volume of distribution at steady state in C57BL/6 mouse at 3 mg/kg, iv measured up to 4 hrs by LC/MS-MS analysis; type: ADME, organism-based; details: in vivo; summary of the method: as §4
[26] = Volume of distribution at steady state in C57BL/6 mouse at 10 mg/kg, po measured up to 4 hrs by LC/MS-MS analysis; type: ADME, organism-based; details: in vivo
[27] = Clearance in C57BL/6 mouse at 10 mg/kg, po measured up to 4 hrs by LC/MS-MS analysis; type: ADME, organism-based; details: in vivo
[28] = Elimination half life in C57BL/6 mouse at 10 mg/kg, po measured up to 4 hrs by LC/MS-MS analysis; type: ADME, organism-based; details: in vivo; summary of the method: as §4
[29] = tested on: SH-SY5Y; test: Effect on HexCer (d18:1/16:0) levels in human SH-SY5Y cells at 1 to 10 uM incubated for 3 hrs by LC-MS analysis; type: functional, cell-based; details: dose 1-10 µM; summary of the method: as §2

inhibition [2]: Active | inhibition [3]: Dose-dependent effect | t1/2 [4]: 1.83 h | inhibition [5]: Tde | AUC [6]: 31978 ng·min/mL | inhibition [7]: Dose-dependent effect | AUC [8]: 42525 ng·min/mL | solubility kinetic at 1 h, 250 µM [9]: > 250 µM | inhibition [10]: inactive | IC50 [11]: 129 nM | remaining at 1 h, 4.6 µM [12]: 74% | beta t1/2 [13]: 1.98 h | Cmax [14]: 278 ng/mL | inhibition [15]: Active | inhibition [16]: Dose-dependent effect | inhibition [17]: Dose-dependent effect | inhibition [19]: Active | F [20]: 40% | Tmax [21]: 0.5 h | t1/2 [23]: > 1 h | inhibition [24]: Active | Vdss [25]: 12.426 L/kg | Vdss [26]: 32.877 L/kg | CL/F [27]: 155 mL/min/kg | beta t1/2 [28]: 2.45 h
Compound: CCCCCNC(=O)n1cc(-c2ccc(F)cc2C2CCN(C)CC2)oc1=O
Activity [1]: inactive | Activity [18]: inactive | Activity [22]: inactive | Activity [29]: inactive
